Results: ChEMBL document CHEMBL1133450, “Synthesis and antitumor activity of thieno-separated tricyclic purines” (2000)

How the values were obtained:
[1] = system: HCT-116; experiment: Tested for percentage inhibition of HCT116 cell growth after 24 hr at 0.1 uM; type: functional; conditions: Homo sapiens, HCT-116, 24 h; values are per cent of control
Outline: (§1)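 HCT116 cells grown in DMEM with 2 mM L-glutamine, penicillin/streptomycin, nonessential amino acids, 10% heat-inactivated FBS, 37 °C, 5% CO2. Seeded at 500 cells/well, 72 h later refed with serum-containing medium plus DMSO vehicle or agent. CellTiter96 read-out at 24, 48 or 72 h of treatment, expressed as % of DMSO-treated cells. Mean ± SEM, n = 3-5. Student's t-test, significance p < 0.05.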

[2] = system: HCT-116; experiment: Tested for percentage inhibition of HCT116 cell growth after 48 hr at 10 uM; type: functional; conditions: Homo sapiens, HCT-116, 48 h; values are per cent of control; outline: as §1
[3] = system: HCT-116; experiment: Tested for percentage inhibition of HCT116 cell growth after 48 hr at 1 uM; type: functional; conditions: Homo sapiens, HCT-116, 48 h; values are per cent of control; outline: as §1
[4] = system: HCT-116; experiment: Tested for percentage inhibition of HCT116 cell growth after 72 hr at 0.1 uM; type: functional; conditions: Homo sapiens, HCT-116, 72 h; values are per cent of control; outline: as §1
[5] = system: HCT-116; experiment: Tested for percentage inhibition of HCT116 cell growth after 72 hr at 100 uM, (p<0.05); type: functional; conditions: Homo sapiens, HCT-116, 72 h; values are per cent of control; outline: as §1
[6] = system: HCT-116; experiment: Tested for percentage inhibition of HCT116 cell growth after 24 hr at 1 uM; type: functional; conditions: Homo sapiens, HCT-116, 24 h; values are per cent of control; outline: as §1
[7] = system: HCT-116; experiment: Tested for HCT116 cell growth as percentage of control after 72 hr at 1 uM; conditions: Homo sapiens, HCT-116, 72 h
[8] = system: HCT-116; experiment: Tested for HCT116 cell growth as percentage of control after 72 hr at 10 uM; conditions: Homo sapiens, HCT-116, 72 h
[9] = system: HCT-116; experiment: Tested for HCT116 cell growth as percentage of control after 24 hr at 10 uM; conditions: Homo sapiens, HCT-116, 24 h
[10] = system: HCT-116; experiment: Tested for HCT116 cell growth as percentage of control after 24 hr at 100 uM; conditions: Homo sapiens, HCT-116, 24 h
[11] = system: HCT-116; experiment: Tested for HCT116 cell growth as percentage of control after 48 hr at 0.1 uM; conditions: Homo sapiens, HCT-116, 48 h
[12] = system: HCT-116; experiment: Tested for HCT116 cell growth as percentage of control after 48 hr at 100 uM, (p<0.005); conditions: Homo sapiens, HCT-116, 48 h
[13] = system: HCT-116; experiment: Tested for percentage inhibition of HCT116 cell growth after 48 hr at 100 uM, (p<0.05); type: functional; conditions: Homo sapiens, HCT-116, 48 h; values are per cent of control; outline: as §1
[14] = system: HCT-116; experiment: Tested for percentage inhibition of HCT116 cell growth after 72 hr at 0.1 uM, (p<0.05); type: functional; conditions: Homo sapiens, HCT-116, 72 h; values are per cent of control; outline: as §1
[15] = system: HCT-116; experiment: Tested for HCT116 cell growth as percentage of control after 24 hr at 10 uM; conditions: Homo sapiens, HCT-116, 24 h; remark: listed apart in the source

Structure (SMILES) | growth, % of control at 0.1 µM [1] [%] | growth (% of control) at 10 µM [2] [%] | growth, % of control at 1 µM [3] [%] | growth, % of control at 0.1 µM [4] [%] | growth, % of control at 100 µM [5] [%] | growth, % of control at 1 µM [6] [%] | growth, % of control at 1 µM [7] [%] | growth (% of control) at 10 µM [8] [%] | growth (% of control) at 10 µM [9] [%] | growth, % of control at 100 µM [10] [%] | growth, % of control at 0.1 µM [11] [%] | growth, % of control at 100 µM [12] [%] | growth, % of control at 100 µM [13] [%] | growth, % of control at 0.1 µM [14] [%] | growth (% of control) at 10 µM [15] [%]
Nc1ncnc2c1sc1nc[nH]c12 | 96.1 | 105 | 98.3 | 101 | 51.5 | 107 | 96.1 | 93.8 | 105 | 82 | 105 | 71.5 | – | – | –
Nc1nc(O)c2sc3[nH]cnc3c2n1 | 98.7 | 85 | 95.9 | – | 76.1 | 96.7 | 117 | 99.5 | – | 75.8 | 96.8 | – | 77 | 107 | 93.2
